What was measured:
Mus musculus [1] = assay: Effect on protein synthesis in tumor of CD-1 mouse allografted with mouse S180A cells assessed as [14C]-leucine incorporation at 80 mg/kg, ip pretreated for 6 hrs followed by radiotracer-addition measured after 1 hr relative to control; type: functional; details: route intraperitoneal
How it was run: (§1)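 Mice bearing 6-day Sarcoma 180 ascites implants received a single ip dose of 80 mg/kg. At the stated pretreatment time they were given ip tracer: 200 μg thymidine-3H, 200 μg uridine-3H or 125 μg DL-leucine-14C. After 1 h of incorporation, specific radioactivity of DNA, RNA or protein was read as % of control incorporation.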

Mus musculus [2] = assay: Toxicity in C3H mouse allografted with mouse Hepa129 cells assessed as change in body weight at 40 mg/kg administered qd for 6 days (reference value: 13.5%); type: organism-based; design: dose 40 mg/kg; details: in vivo, 144 h
How it was run: (§2)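 Ascitic tumors were transplanted from a donor mouse bearing a 7-day tumor. Daily doses were given for six consecutive days. Percentage body-weight change from onset to termination of therapy served as the index of drug toxicity.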

Mus musculus [3] = assay: Effect on protein synthesis in tumor of CD-1 mouse allografted with mouse S180A cells assessed as [14C]-leucine incorporation at 40 mg/kg, ip pretreated for 1 hr followed by radiotracer-addition measured after 1 hr relative to control; type: functional; details: route intraperitoneal
How it was run: (§3)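 Sarcoma 180 ascites cells implanted 6 days earlier. Mice received a single ip dose of 10–80 mg/kg, then 1 h later an ip tracer: 200 μg thymidine-3H, 200 μg uridine-3H or 125 μg DL-leucine-14C. Tracer was incorporated for 1 h. Specific activity of tumor-cell DNA, RNA or protein is expressed as % of untreated controls. Values are means of 4-16 mice, each analyzed separately.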

Mus musculus [4] = assay: Effect on RNA synthesis in tumor of CD-1 mouse allografted with mouse S180A cells assessed as [3H]-uridine incorporation at 40 mg/kg, ip pretreated for 1 hr followed by radiotracer-addition measured after 1 hr relative to control; type: functional; details: route intraperitoneal; how it was run: as §3
Mus musculus [5] = assay: Toxicity in BDF1 mouse allografted with mouse L1210 cells assessed as change in body weight at 20 mg/kg administered qd for 6 days (reference value: 13.6%); type: organism-based; design: dose 20 mg/kg; details: in vivo, 144 h; how it was run: as §2
Mus musculus [6] = assay: Effect on DNA synthesis in tumor of CD-1 mouse allografted with mouse S180A cells assessed as [3H]-thymidine incorporation at 40 mg/kg, ip pretreated for 1 hr followed by radiotracer-addition measured after 1 hr relative to control; type: functional; details: route intraperitoneal; how it was run: as §3
Ehrlich [7] = assay: Antineoplastic activity against mouse EAC cells allografted in CD-1 mouse assessed as average survival at 40 mg/kg administered qd for 6 days (reference value: 14.4 +/- 1.2 days); type: functional
How it was run: (§4)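 Ascitic tumours were transplanted from an appropriate donor mouse carrying a 7-day tumour growth. Drug was given at 10–60 mg/kg/day for six consecutive days. Sensitivity was judged by prolongation of survival time relative to untreated tumour-bearing controls. Mice were weighed throughout, and percentage weight change from onset to end of therapy indicated toxicity.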

[8] = Antineoplastic activity against mouse S180A cells allografted in CD-1 mouse assessed as mouse survival at 40 mg/kg administered qd for 6 days measured for 50 days relative to control; type: functional; how it was run: as §4
Mus musculus [9] = assay: Effect on RNA synthesis in tumor of CD-1 mouse allografted with mouse S180A cells assessed as [3H]-uridine incorporation at 80 mg/kg, ip pretreated for 3 hrs followed by radiotracer-addition measured after 1 hr relative to control; type: functional; details: route intraperitoneal; how it was run: as §1
Mus musculus [10] = assay: Effect on RNA synthesis in tumor of CD-1 mouse allografted with mouse S180A cells assessed as [3H]-uridine incorporation at 80 mg/kg, ip pretreated for 6 hrs followed by radiotracer-addition measured after 1 hr relative to control; type: functional; details: route intraperitoneal; how it was run: as §1
Mus musculus [11] = assay: Effect on DNA synthesis in tumor of CD-1 mouse allografted with mouse S180A cells assessed as [3H]-thymidine incorporation at 80 mg/kg, ip pretreated for 3 hrs followed by radiotracer-addition measured after 1 hr relative to control; type: functional; details: route intraperitoneal; how it was run: as §1
[12] = Antineoplastic activity against mouse S180A cells allografted in CD-1 mouse assessed as mouse survival at maximum effective dose administered qd for 6 days measured for 50 days relative to control; type: functional
How it was run: (§5)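 Sarcoma 180 ascites cells were transplanted from a donor mouse bearing a 7-day tumour. Each agent was tested at 10–60 mg/kg/day, once daily for six consecutive days, starting 24 h after transplantation, in groups of 5–10 mice. Pooled untreated controls totalled 40 mice. Mice surviving beyond 50 days were counted as 50-day survivors, and body-weight change over therapy served as the toxicity index.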

[13] = Antineoplastic activity against mouse S180A cells allografted in CD-1 mouse assessed as average survival at 20 mg/kg administered qd for 6 days (reference value: 12.9 +/- 1.2 days); type: functional; how it was run: as §4
Mus musculus [14] = assay: Toxicity in C3H mouse allografted with mouse Hepa129 cells assessed as change in body weight at 20 mg/kg administered qd for 6 days (reference value: 13.5%); type: organism-based; design: dose 20 mg/kg; details: in vivo, 144 h; how it was run: as §2
[15] = Antineoplastic activity against mouse S180A cells allografted in CD-1 mouse assessed as average survival at maximum effective dose administered qd for 6 days (reference value: 12.5 +/- 0.3 days); type: functional; how it was run: as §5
Mus musculus [16] = assay: Effect on protein synthesis in tumor of CD-1 mouse allografted with mouse S180A cells assessed as [14C]-leucine incorporation at 20 mg/kg, ip pretreated for 1 hr followed by radiotracer-addition measured after 1 hr relative to control; type: functional; details: route intraperitoneal; how it was run: as §3
Mus musculus [17] = assay: Toxicity in CD-1 mouse allografted with 1-formylisoquinoline thiosemicarbazone-resistant mouse S180A cells assessed as change in body weight at 60 mg/kg administered qd for 6 days (reference value: 29.6%); type: organism-based; design: dose 60 mg/kg; details: in vivo, 144 h; how it was run: as §2
Mus musculus [18] = assay: Toxicity in CD-1 mouse allografted with 1-formylisoquinoline thiosemicarbazone-resistant mouse S180A cells assessed as change in body weight at 40 mg/kg administered qd for 6 days (reference value: 29.6%); type: organism-based; design: dose 40 mg/kg; details: in vivo, 144 h; how it was run: as §2
Mus musculus [19] = assay: Toxicity in BDF1 mouse allografted with mouse L1210 cells assessed as change in body weight at 40 mg/kg administered qd for 6 days (reference value: 13.6%); type: organism-based; design: dose 40 mg/kg; details: in vivo, 144 h; how it was run: as §2
[20] = Antineoplastic activity against mouse S180A cells allografted in CD-1 mouse assessed as average survival at 60 mg/kg administered qd for 6 days (reference value: 12.9 +/- 1.2 days); type: functional; how it was run: as §4
Mus musculus [21] = assay: Effect on DNA synthesis in tumor of CD-1 mouse allografted with mouse S180A cells assessed as [3H]-thymidine incorporation at 80 mg/kg, ip pretreated for 12 hrs followed by radiotracer-addition measured after 1 hr relative to control; type: functional; details: route intraperitoneal; how it was run: as §1
[22] = Antineoplastic activity against mouse Hepa129 cells allografted in C3H mouse assessed as average survival at 40 mg/kg administered qd for 6 days (reference value: 18 +/- 0.6 days); type: functional; how it was run: as §4
[23] = Antineoplastic activity against 1-formylisoquinoline thiosemicarbazone-resistant mouse S180A cells allografted in CD-1 mouse assessed as average survival at 60 mg/kg administered qd for 6 days (reference value: 14.4 +/- 0.9 days); type: functional; how it was run: as §4
Ehrlich [24] = assay: Antineoplastic activity against mouse EAC cells allografted in CD-1 mouse assessed as mouse survival at 40 mg/kg administered qd for 6 days measured for 50 days relative to control; type: functional; how it was run: as §4

SMILES: Cc1ccc(S(=O)(=O)N/N=C/c2cccc[n+]2[O-])cc1
- Activity (Mus musculus [1]): 89%
- Activity (Mus musculus [2]): 2.3%
- Activity (Mus musculus [3]): 93%
- Activity (Mus musculus [4]): 65%
- Activity (Mus musculus [5]): 10.6%
- Activity (Mus musculus [6]): 67%
- Survival (Ehrlich [7]): 47 days
- survival at 40 mg/kg [8]: 20%
- Activity (Mus musculus [9]): 62%
- Activity (Mus musculus [10]): 50%
- Activity (Mus musculus [11]): 53%
- Survival [12]: 0%
- Survival [13]: 24.9 days
- Activity (Mus musculus [14]): 11%
- Survival [15]: 38.4 days
- Activity (Mus musculus [16]): 95%
- Activity (Mus musculus [17]): 0%
- Activity (Mus musculus [18]): 3.4%
- Activity (Mus musculus [19]): 2.8%
- Survival [20]: 38.4 days
- Activity (Mus musculus [21]): 57%
- Survival [22]: 24.8 days
- Survival [23]: 24.4 days
- survival at 40 mg/kg (Ehrlich [24]): 50%

Source: ChEMBL document CHEMBL3271971, “Antineoplastic and biochemical properties of arylsulfonylhydrazones of 2-formylpyridine N-oxide” (J Med Chem, 1976)
